We go through one compound from BindingDB's records for doi:10.1021/acs.jmedchem.1c00739 (2021).

The term Inhibition denotes the drop in the measured response relative to a control, in per cent.

In this test the target is Protein kinase C alpha type (Homo sapiens, UniProt P17252). Put plainly: Displacement of [3H]-PDBu from recombinant human PKCalpha at 30 uM by scintillation counter method relative to control. In short, it runs like this:
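Competition of 2 nM [3H]PDBu by test ligand at a single fixed concentration (value in line); 50 mM Tris-HCl pH 7.4, 100 μg/mL porcine brain phosphatidylserine, 5 mg/mL bovine IgG, 0.003% Tx-100, 20 ng/tube enzyme; 0.1 mM Ca2+ for PKCα, 1 mM EGTA for PKCε. 5 min at 37 °C, PEG precipitation, bound and free counted separately; nonspecific with 10 μM cold PDBu; triplicates.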
A general note: Loss of bound radioactivity is the signal in a displacement assay; it reports binding, not function.

As to `Cc1ccc(-c2cn(CC3(CO)C/C(=C\CC(CC(C)C)CC(C)C)C(=O)O3)nn2)cc1` (stereo unspecified), the Inhibition amounted to 21%.
